Data on 4 compounds can be found in ChEMBL document CHEMBL5390282, “Discovery of tert-Butyl Ester Based 6-Diazo-5-oxo-l-norleucine Prodrugs for Enhanced Metabolic Stability and Tumor Delivery” (J Med Chem, 2023).

Series [1] is described as follows: Prodrug conversion in C57BL/6 mouse model with CES-/- bearing mouse EL4 cells assessed as concentration of DON release in tumor administered subcutaneously at 1 mg/kg DON equivalent measured after 30 mins. The format is ADME, organism-based. Particulars: in vivo, sc, 0.5 h, read-out: Drug metabolism. The method in brief: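 Male and female CES1–/– C57BL/6 mice, 6–8 weeks old, each carrying a flank EL4 tumour (1 × 10^6 cells SC in PBS, grown to about 400 mm3). Prodrug dissolved just before use in ethanol:Tween 80:saline (5:10:85) and given once SC at 1 mg/kg DON equivalent, n = 3. At 30 min, plasma and tumour collected. DON measured by LC-MS/MS after dabsyl chloride derivatization, glutamate-d5 internal standard, calibration 0.03–100 nmol/mL.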

Series [2] is described as follows: Prodrug conversion in tumor of C57BL/6 mouse model with CES-/- bearing mouse EL4 cells assessed as Cmax of DON metabolite at 2.9 mg/kg, sc measured upto 6 hrs by LC-MS analysis. The format is ADME, organism-based, Neoplasm. The settings on record: in vivo. Details: dose 2.9 mg/kg, time < 6 hrs, route sc. The method in brief:
(§1)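 CES1–/– C57BL/6 mice with flank EL4 tumours (about 400 mm3) dosed SC at 2.9 mg/kg (1 mg/kg DON equivalent) in ethanol:Tween 80:saline (5:10:85). Plasma, tumour and jejunum sampled 0–6 h after dosing. DON quantified by LC-MS/MS after dabsyl chloride derivatization, glutamate-d5 internal standard. Cmax, Tmax and AUC derived by noncompartmental analysis.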

Series [3] in a line: Prodrug conversion in tumor of C57BL/6 mouse model with CES-/- bearing mouse EL4 cells assessed as Tmax of DON metabolite at 2.9 mg/kg, sc measured upto 6 hrs by LC-MS analysis. The format is ADME, organism-based, Neoplasm. Particulars: in vivo. The method in brief:
as §1

The nature of series [4]: Prodrug conversion in tumor of C57BL/6 mouse model with CES-/- bearing mouse EL4 cells assessed as AUC of DON metabolite at 2.9 mg/kg, sc measured upto 6 hrs by LC-MS analysis. The format is ADME, organism-based, Neoplasm. Details: time < 6 hrs, dose 2.9 mg/kg, route sc. Particulars: in vivo. The method in brief: as §1
Series [5] in a line: Prodrug conversion in tumor of C57BL/6 mouse model with CES-/- bearing mouse EL4 cells assessed as half life of DON metabolite at 2.9 mg/kg, sc measured upto 6 hrs by LC-MS analysis. Particulars: in vivo. The format is ADME, organism-based, Neoplasm. The method in brief:
as §1

Series [6] in a line: Prodrug conversion in plasma of C57BL/6 mouse model with CES-/- bearing mouse EL4 cells assessed as Cmax of DON metabolite at 2.9 mg/kg, sc measured upto 6 hrs by LC-MS analysis. The format is ADME, organism-based. Also noted: time < 6 hrs, dose 2.9 mg/kg, route sc. Particulars: in vivo. Summed up:
as §1

Series [7] can be described thus: Prodrug conversion in plasma of C57BL/6 mouse model with CES-/- bearing mouse EL4 cells assessed as Tmax of DON metabolite at 2.9 mg/kg, sc measured upto 6 hrs by LC-MS analysis. The format is ADME, organism-based. The settings on record: in vivo. Summed up:
as §1

Series [8] in a line: Prodrug conversion in plasma of C57BL/6 mouse model with CES-/- bearing mouse EL4 cells assessed as AUC of DON metabolite at 2.9 mg/kg, sc measured upto 6 hrs by LC-MS analysis. The format is ADME, organism-based. Also noted: time < 6 hrs, dose 2.9 mg/kg, route sc. The settings on record: in vivo. Summed up:
as §1

The nature of series [9]: Prodrug conversion in plasma of C57BL/6 mouse model with CES-/- bearing mouse EL4 cells assessed as half life of DON metabolite at 2.9 mg/kg, sc measured upto 6 hrs by LC-MS analysis. The format is ADME, organism-based. Particulars: in vivo. Summed up:
as §1

The nature of series [10]: Prodrug conversion in C57BL/6 mouse model with CES-/- bearing mouse EL4 cells assessed as ratio of DON metabolite AUC in tumor to plasma at 2.9 mg/kg, sc measured upto 6 hrs by LC-MS analysis. The format is ADME, organism-based. The settings on record: tumour. The method in brief:
as §1

Series [11] in a line: Prodrug conversion in jejunum of C57BL/6 mouse model with CES-/- bearing mouse EL4 cells assessed as Cmax of DON metabolite at 2.9 mg/kg, sc measured upto 6 hrs by LC-MS analysis. The format is ADME, organism-based. Details: dose 2.9 mg/kg, time < 6 hrs, route sc. Particulars: in vivo. Summed up: as §1
Series [12] in a line: Prodrug conversion in jejunum of C57BL/6 mouse model with CES-/- bearing mouse EL4 cells assessed as Tmax of DON metabolite at 2.9 mg/kg, sc measured upto 6 hrs by LC-MS analysis. The settings on record: in vivo. The format is ADME, organism-based. The method in brief:
as §1

Series [13] in a line: Prodrug conversion in jejunum of C57BL/6 mouse model with CES-/- bearing mouse EL4 cells assessed as AUC of DON metabolite at 2.9 mg/kg, sc measured upto 6 hrs by LC-MS analysis. The format is ADME, organism-based. Also noted: dose 2.9 mg/kg, time < 6 hrs, route sc. Particulars: in vivo. Summed up: as §1
Series [14] can be described thus: Prodrug conversion in jejunum of C57BL/6 mouse model with CES-/- bearing mouse EL4 cells assessed as half life of DON metabolite at 2.9 mg/kg, sc measured upto 6 hrs by LC-MS analysis. The format is ADME, organism-based. Particulars: in vivo. Summed up:
as §1

Series [15] can be described thus: Prodrug conversion in C57BL/6 mouse model with CES-/- bearing mouse EL4 cells assessed as ratio of DON metabolite AUC in tumor to jejunum at 2.9 mg/kg, sc measured upto 6 hrs by LC-MS analysis. The format is ADME, organism-based. The settings on record: in vivo. Summed up:
as §1

The nature of series [16]: Prodrug conversion in tumor of C57BL/6 mouse model with CES-/- bearing mouse EL4 cells assessed as AUC (0 to t) of DON metabolite at 2.9 mg/kg, sc measured upto 6 hrs by LC-MS analysis. The format is ADME, organism-based, Neoplasm. Particulars: in vivo. The method in brief:
as §1

The nature of series [17]: Prodrug conversion in plasma of C57BL/6 mouse model with CES-/- bearing mouse EL4 cells assessed as AUC (0 to t) of DON metabolite at 2.9 mg/kg, sc measured upto 6 hrs by LC-MS analysis. The format is ADME, organism-based. Particulars: in vivo. Summed up: as §1
Series [18] in a line: Prodrug conversion in jejunum of C57BL/6 mouse model with CES-/- bearing mouse EL4 cells assessed as AUC (0 to t) of DON metabolite at 2.9 mg/kg, sc measured upto 6 hrs by LC-MS analysis. The format is ADME, organism-based. Particulars: in vivo. Summed up:
as §1

The nature of series [19]: Prodrug conversion of C57BL/6 mouse model with CES-/- bearing mouse EL4 cells assessed as ratio of DON metabolite AUC (0 to t) in tumor to plasma at 2.9 mg/kg, sc measured upto 6 hrs by LC-MS analysis. The settings on record: tumour. The format is ADME, organism-based. The method in brief:
as §1

Series [20] is described as follows: Prodrug conversion of C57BL/6 mouse model with CES-/- bearing mouse EL4 cells assessed as ratio of DON metabolite AUC (0 to t) in tumor to jejunum at 2.9 mg/kg, sc measured upto 6 hrs by LC-MS analysis. The format is ADME, organism-based. The settings on record: in vivo. Summed up: as §1
Series [21] in a line: Drug concentration in jejunum of C57BL/6 mouse model with CES-/- bearing mouse EL4 cells at 2.9 mg/kg, sc measured upto 6 hrs by LC-MS analysis. The format is ADME, organism-based. Summed up:
as §1

Series [22] is described as follows: Chemical stability of compound at pH 7.4 at 10 uM incubated for 24 hrs by HRMS analysis. The settings on record: buffer, pH 7.4, 24 h. The format is physicochemical. Summed up: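 Prodrug spiked at 10 μM into pH 7.4 buffer and held at 37 °C for 24 h. Loss of prodrug followed by HRMS.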
Series [23] is described as follows: Stability in human plasma suspended with human P493B cells assessed as tumor cell to plasma partitioning at 20 uM incubated for 1 hr. The format is ADME. The method in brief: (§2)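 P493B cells resuspended in human plasma at 10 million cells/mL and preincubated 5 min at 37 °C. Prodrug spiked at 20 μM final and incubated 1 h at 37 °C, in triplicate. Cells pelleted at 1000g. Plasma and pellet each analysed by LC-MS for intact prodrug and DON, with calibration made in each matrix. Partitioning expressed as cell/plasma ratio.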

The nature of series [24]: Stability in human P493B cells suspended in human plasma assessed as tumor cell to plasma partitioning ratio at 20 uM incubated for 1 hr. The format is ADME, cell-based. Summed up: as §2
Series [25] can be described thus: Stability in human P493B cells suspended in human plasma assessed as DON metabolite release at 20 uM incubated for 1 hr. The format is ADME, cell-based. Summed up: as §2
The subject of another series is P493B. The experiment in a line: Antiproliferative activity against human P493B cells assessed as reduction in cell viability incubated for 72 hrs by Cell Titer 96 Aqueous assay. The format is functional, cell-based. Summed up: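 P493B lymphoma cells seeded at 20 000 cells/well. Test agent added as half-log serial dilutions in 0.2% DMSO final, then 72 h growth. CellTiter 96 AQueous reagent added for 2 h and absorbance read at 490 nm. Viability scaled between untreated cells (100%) and cell-free medium (0%). EC50 obtained by nonlinear regression of log-transformed data.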

Series [26] is described as follows: Prodrug conversion in human P493B cells suspended in human plasma assessed as DON metabolite concentration at 20 uM incubated for 1 hr. The format is ADME, cell-based. Summed up:
as §2

Structures are written as SMILES.

Consider `CN(C)CC(=O)N[C@@H](Cc1ccc(C(F)(F)F)cc1)C(=O)N[C@@H](CCC(=O)C=[N+]=[N-])C(=O)OC(C)(C)C`, for which the concentration in series [1] was 4.16 µM.
Broadly, the Cmax is the highest concentration seen after dosing. Usually Tmax stands for the time at which the peak concentration occurs. As usually defined, the AUC is concentration integrated over time. As to `CN(C)CC(=O)N[C@@H](Cc1ccccc1)C(=O)N[C@@H](CCC(=O)C=[N+]=[N-])C(=O)OC(C)(C)C`, the concentration in series [1] is 5.49 µM. Moreover, the Cmax in series [2] worked out at 5.49 µM; in series [6], 1.86 µM; in [11] it was 1.54 µM. Also, the Tmax in series [3] stood at 30 min; in [7] it was 30 min; in series [12] it was 60 min. Further, the area under the curve (AUC) was 14.4 µM·h in series [4], 3.97 µM·h in series [8] and 3.67 µM·h in [13]. In addition, the t1/2 in series [5] came out at 83.4 min; in series [9], 87 min; in series [14] it was 59.4 min. Further, the “Ratio AUC” value in [10] amounted to 3.63; in [15], 3.92; in series [19], 3.6; in series [20], 4.4. The AUCt turned out to be 13.7 nmol·h/g in series [16], 3.8 nmol·h/g in series [17] and 3.13 nmol·h/g in series [18]. The concentration at 6 h in [21] is below 0.01 µM. The Stability entry was “Stable” in series [22], “Stable” in series [23] and “Unstable” in [25]. For the same compound, the Ratio in [24] turned out to be 140. Moreover, the Activity result with P493B is “Dose-Dependent Effect”. The Drug metabolism in [26] worked out at 46.7 µM.
Consider `CC(=O)N[C@@H](Cc1c[nH]c2ccccc12)C(=O)N[C@@H](CCC(=O)C=[N+]=[N-])C(=O)OC(C)C` [SIRPIGLENASTAT], for which the concentration in [1] was found to be 1.21 µM. Also, the figures for the Stability entry in series [22], in series [23] and in series [25] were “Stable”, “Stable” and “Unstable”, respectively. For the same compound, the Ratio in series [24] turned out to be 180. Besides, the Activity entry with P493B is “Dose-Dependent Effect”. In addition, in series [26], the Drug metabolism is 9.1 µM.
As for `CN(C)CC(=O)N[C@@H](CCc1ccccc1)C(=O)N[C@@H](CCC(=O)C=[N+]=[N-])C(=O)OC(C)(C)C`, the concentration in [1] was 4.52 µM.
